Only some compounds are listed: those with a hit (about 2.5% of all), similar ones and a draw of the others.
PAD4 FP inh: PAD4 (human) enzyme inhibition. recombinant PAD4, RCA probe fluorescence polarization. Q9UM07. 330,000 compounds, 0.41% hits. AID 485272. inhibition, % at 6.36 µM;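 active means percent inhibition above a cutoff equal to the mean of all tested compounds plus 3 SD, cut at about 15% in these data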
TDP2 absorb: blocks human TDP2 phosphodiesterase activity. O95551. recombinant TDP2, T5PNP hydrolysis, p-nitrophenol absorbance 415 nm. inhibition, % at 12.8 µM. 370,000 compounds, 0.34% hits;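 active means inhibition above the mean of all tested compounds plus 3 SD, set per campaign, cut at about 25% in these data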
Target sequence (O95551 whole entry, looked up): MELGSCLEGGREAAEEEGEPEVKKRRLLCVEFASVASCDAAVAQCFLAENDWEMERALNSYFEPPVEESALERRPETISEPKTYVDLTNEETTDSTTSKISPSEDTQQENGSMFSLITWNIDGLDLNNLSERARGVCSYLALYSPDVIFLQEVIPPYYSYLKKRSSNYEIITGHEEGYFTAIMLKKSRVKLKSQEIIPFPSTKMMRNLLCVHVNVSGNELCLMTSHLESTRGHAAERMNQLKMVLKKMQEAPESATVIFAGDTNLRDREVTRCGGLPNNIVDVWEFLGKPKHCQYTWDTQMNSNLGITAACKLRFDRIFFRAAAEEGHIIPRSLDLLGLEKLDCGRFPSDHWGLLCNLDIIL
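System: recombinant human TDP2 / Amount: 120 nM TDP2 per well / Also added: 5 mM T5PNP chromogenic substrate / Doses: 12.8 µM single point, 1% DMSO / Incubation: 2 h at 37 °C / Detection: p-Nitrophenol epi absorbance / Evaluation: % inhibition relative to enzyme-containing and enzyme-free wells / Repeats: singlicate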
PRMT1 inh: inhibitors of human PRMT1; Q99873; recombinant PRMT1, activity-based probe fluorescence polarization; inhibition, % at 2.79 µM; 370,000 compounds, 1.3% hits; AID 652257;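 active means inhibition above about 21% made by adding two undisclosed values, limit read from the data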
Target sequence (Q99873 whole entry, looked up): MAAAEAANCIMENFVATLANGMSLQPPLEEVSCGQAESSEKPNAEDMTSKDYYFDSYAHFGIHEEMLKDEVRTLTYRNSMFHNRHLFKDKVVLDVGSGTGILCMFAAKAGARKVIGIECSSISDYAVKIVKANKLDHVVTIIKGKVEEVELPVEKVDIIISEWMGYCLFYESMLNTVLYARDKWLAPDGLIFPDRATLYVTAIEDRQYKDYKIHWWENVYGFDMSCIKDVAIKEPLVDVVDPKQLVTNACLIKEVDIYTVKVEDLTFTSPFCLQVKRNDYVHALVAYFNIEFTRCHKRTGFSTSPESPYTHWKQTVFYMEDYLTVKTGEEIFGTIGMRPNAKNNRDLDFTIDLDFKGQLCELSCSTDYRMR
Fh CTSL1 inh: blocks F. hepatica cathepsin L1 in PFM18AAP counter-screen | inhibition, % at 5.96 µM | 300,000 compounds, 0.49% hits | AID 1906 | recombinant F. hepatica cathepsin L1, Z-Leu-Arg-MCA fluorescence;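 active means inhibition above the mean of all tested compounds plus 3 SD, set per screening campaign, cut at about 17% in these data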
GSTO1 inh: GSTO1 inhibition, counter-screen for RBBP9 inhibitors; recombinant GSTO1, activity-based probe fluorescence polarization; 300,000 compounds, 1.1% hits; inhibition, % at 5.96 µM; P78417;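 active means inhibition above the campaign mean inhibition plus 3 SD, cut at about 35% in these data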
PAD4 confirm: confirmation of human PAD4 inhibitors. shares compounds with PAD4 FP inh. recombinant PAD4, RCA probe fluorescence polarization. inhibition, % at 6.36 µM. 1,200 compounds, 28% hits. AID 488796;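 active means mean inhibition across replicates above the hit cutoff set by the earlier primary screen, cut at about 15% in these data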;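 further: inhibitors block active-site labeling by the probe so polarization falls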
Each line names hits and unclear results; the compound was inactive in the other large screens (follow-up assays come after a bar, where shown).

CC1=NN(c2ccc(C)cc2C)C(=O)C1C(c1cccc(O)c1)C1C(=O)N(c2ccc(C)cc2C)N=C1C (centres undefined)	PAD4 FP inh 39.8, TDP2 absorb 70.6, GSTO1 inh 55.0 | PAD4 confirm inactive
O=C(Nc1ccc(Cl)cc1)Nc1ccccc1Sc1ncc([N+](=O)[O-])s1	PAD4 FP inh 21.9, PRMT1 inh 49.6 | PAD4 confirm inactive
Clc1ccc(-n2nnnc2Sc2ncnc3sccc23)cc1	PAD4 FP inh 21 | PAD4 confirm 21
O=C(O)c1ccc2c3c(ncnc13)-c1ccccc1C2=O	PAD4 FP inh 84.9 (no result: TDP2 absorb, PRMT1 inh) | PAD4 confirm 68.3
N#CCN(CC#N)C(=O)C1c2ccccc2Oc2ccccc21	PAD4 FP inh 55.6 | PAD4 confirm inactive
COc1ccc2oc(=N)c(C(=O)Nc3ccccc3)cc2c1	none
COc1cc(CNc2ccc(O)cc2)cc(Br)c1OCc1ccccc1F	PAD4 FP inh 27.6, GSTO1 inh 85.7 (no result: TDP2 absorb, PRMT1 inh) | PAD4 confirm inactive
Fc1ccccc1-c1cc2ccccc2cn1	PAD4 FP inh 15.4 (no result: Fh CTSL1 inh, GSTO1 inh) | PAD4 confirm inactive
C=CCN1[C@@H](C)COc2cccc(N3CCSCC3)c2S1(=O)=O	none (no result: PAD4 FP inh, Fh CTSL1 inh, GSTO1 inh)
COc1ccc(CNc2ccc(N3CCN(C(C)=O)CC3)cc2)cc1OC	none (no result: PAD4 FP inh, Fh CTSL1 inh, GSTO1 inh)
CS(=O)(=O)c1ccccc1-c1nnc(NC(=O)c2ccc3ncsc3c2)o1	PAD4 FP inh 22, PRMT1 inh 28 | PAD4 confirm inactive
O=C(c1ccc(Cl)c(Cl)c1)N1CCC(Oc2cccnc2)CC1	none (no result: PAD4 FP inh, Fh CTSL1 inh, GSTO1 inh)
COc1ccc(-c2cc(C(=O)NCCN3CCOCC3)c3ccccc3n2)c(OC)c1	PAD4 FP inh 17 | PAD4 confirm inactive
CCOC(=O)Cc1nnc(NC(=O)CSc2nnc3c(n2)[nH]c2ccccc23)s1	PAD4 FP inh 21.6 | PAD4 confirm inactive
CCC(=O)N(Cc1cc(=O)[nH]c2ccccc12)c1ccccc1C	PAD4 FP inh 18 | PAD4 confirm 22
Cc1cc2c(cc1C)N(C(=O)CSc1nncn1C)C(C)(C)c1ssc(=S)c1-2	PAD4 FP inh 33.3 | PAD4 confirm 32.5
O=C(O)CSCC(=O)Nc1ccc(-c2nc3ccccc3s2)cc1	PAD4 FP inh 30, PRMT1 inh 36 | PAD4 confirm 31
CCC1C(=O)N=C(SCC(=O)Nc2ccc(S(N)(=O)=O)cc2)NC1=O (centres undefined)	PAD4 FP inh 15.5 | PAD4 confirm inactive
Clc1ccc(CN2CCN(N=Cc3ccncc3)CC2)cc1	none (no result: PAD4 FP inh, Fh CTSL1 inh, GSTO1 inh)
CN1CC=C(c2ccccc2)N(c2ccc(Br)cc2)C1=O	none (no result: PAD4 FP inh, Fh CTSL1 inh, GSTO1 inh)
CCOC(=O)C1=NOC(C(=O)NC2CCCC2)(C(=O)C2CC2)C1 (centres undefined)	none (no result: PAD4 FP inh, Fh CTSL1 inh, GSTO1 inh)
CCC(=O)N1CCc2cc(Br)c(S(=O)(=O)N3CCC(C(=O)NCCCOC(C)C)CC3)cc21	none (no result: PAD4 FP inh, Fh CTSL1 inh, GSTO1 inh)
CCN(CC)CCCNC(=O)CSc1nc2cccnc2n1C	none (no result: PAD4 FP inh, Fh CTSL1 inh, GSTO1 inh)
O=C([C@@H]1C[C@H]1c1ccccc1)N1CC[C@H]2[C@H](CCCN2Cc2ccc(F)cc2)C1	none (no result: PAD4 FP inh, Fh CTSL1 inh, GSTO1 inh)
O=C(Nc1ccc(S(=O)(=O)Nc2ncccn2)cc1)c1ccc2ncsc2c1	PAD4 FP inh 17.9, PRMT1 inh 23.9 | PAD4 confirm inactive
O=C(NCc1ccco1)C(Cc1ccccc1)N1C(=O)c2ccccc2C1=O (centres undefined)	none
CC[n+]1c(/C=C/Nc2ccccc2)sc2ccccc21	none
O=C(c1ccc2c(c1)OCO2)[C@@H]1[C@@H]2C(=O)N(C3CCCCC3)C(=O)[C@@H]2C2c3ccccc3C=CN21 (some centres undefined)	none (no result: PAD4 FP inh, Fh CTSL1 inh, GSTO1 inh)
Nn1c(SCC(=O)Nc2cccc3ccccc23)nnc1-c1n[nH]c2c1CCC2	none (no result: PAD4 FP inh, Fh CTSL1 inh, GSTO1 inh)
Cn1c(=O)c2c(ncn2CC(=O)Nc2nc(-c3ccccc3Cl)cs2)n(C)c1=O	PAD4 FP inh 90.0 | PAD4 confirm inactive
COc1cc(/C=C2/CC/C(=C/c3ccc(O)c(OC)c3)C2=O)ccc1O	none
O=C(COc1ccccc1F)N1CCN(S(=O)(=O)/C=C/c2ccccc2)CC1	PAD4 FP inh 55.9 | PAD4 confirm inactive
COC(=O)c1ccc(CS(=O)(=O)c2ccc(F)cc2)o1	none
O=C1N/C(=C/c2ccc(N3CCOCC3)o2)C(=O)N1c1ccccc1	PAD4 FP inh 119.3, PRMT1 inh 46.2 | PAD4 confirm inactive
Cc1ccc(C)c(-n2nnnc2Sc2nnnn2-c2ccccc2)c1	PAD4 FP inh 18.2 | PAD4 confirm 25.5
Cc1nc2c(-c3ccc(Cl)cc3)cnn2c(N)c1-c1ccc(F)cc1	none
O=c1oc2ccccc2n1CSC1=NCCS1	PAD4 FP inh 17 | PAD4 confirm inactive
COc1ccc(CCNC(=O)COC(=O)c2ccc(C)s2)cc1	PAD4 FP inh 81 (no result: Fh CTSL1 inh, GSTO1 inh) | PAD4 confirm inactive
CN(c1ccc(C(=O)NCC2CCCO2)cc1)S(C)(=O)=O (centres undefined)	PAD4 FP inh 15.0 | PAD4 confirm inactive
CC(=O)SCC(=O)N=c1sc2cc(F)ccc2n1C	PAD4 FP inh 19.5 | PAD4 confirm 19.1
CCC1Oc2ccc(C)cc2N(CC(=O)NCc2cccs2)C1=O (centres undefined)	none
CCn1c(NC)cc(=O)n(C)c1=O	none
COCC(C)N1C(=O)Cc2c1nc(N)c1c(N)nc(N3CCN(c4ccccc4F)CC3)c(C#N)c21 (centres undefined)	none
COc1ccc(Oc2c(C)oc3c(CN(C)C)c(O)ccc3c2=O)cc1	none
N#Cc1c(N(CCO)CCO)nc(N)c2c(N)nc3c(c12)CC(=O)N3Cc1cccs1	none (no result: TDP2 absorb, PRMT1 inh)
Cc1ccc(S(=O)(=O)NC(=O)Nc2ccc(N(C)C)cc2)cc1	PAD4 FP inh 27.7, PRMT1 inh 25.9, GSTO1 inh 87.4 | PAD4 confirm inactive
Cc1[nH]c(=S)c(C#N)c(-c2ccco2)c1C(=O)N(C)C	PAD4 FP inh 18.6, PRMT1 inh 30.6 | PAD4 confirm inactive
O=C1CSC(=S)N1/N=C/c1cc(Br)ccc1O	none (no result: TDP2 absorb, PRMT1 inh)
O=S(=O)([N-]c1nc2ccccc2nc1-[n+]1ccc(CCCc2ccccc2)cc1)c1cccs1	none
CC1SC(=S)N(c2ccc(N(C)C)cc2)C1=O (centres undefined)	PAD4 FP inh 15.1 | PAD4 confirm inactive
CC(C)(C)OC(=O)n1ccc2ccc(-c3ccc4cc[nH]c4c3)cc21	none (no result: PAD4 FP inh, Fh CTSL1 inh, GSTO1 inh)
COCCCN1C(=O)[C@H](CC(=O)N2CCN(C(=O)C3CC3)CC2)[C@]2(C(=O)OC)CCCCC=C12	none (no result: PAD4 FP inh, Fh CTSL1 inh, GSTO1 inh)
CCCOC(=O)c1cc(-c2ccc(/C=C3/C(=O)N(C)C(=O)C(C#N)=C3C)o2)ccc1Cl	none (no result: TDP2 absorb, PRMT1 inh)
COc1ccc(C(=O)CSc2cc(C)nc3nc(C)nn23)cc1OC	PAD4 FP inh 28.3 | PAD4 confirm 25.9
COC(=O)C1CN(Cc2ccc(F)cc2)CCS(=O)(=O)N1Cc1ccc(OC)cc1 (centres undefined)	none (no result: PAD4 FP inh, Fh CTSL1 inh, GSTO1 inh)
Cc1[nH]n(-c2ccccc2)c(=O)c1C(c1ccccc1[N+](=O)[O-])C(C#N)C#N (centres undefined)	PAD4 FP inh 22.3, TDP2 absorb 74.9 | PAD4 confirm inactive
O=C(Nc1ccc(N2CCOCC2)cc1)c1ccc2nc(-c3ccco3)c(-c3ccco3)nc2c1	none

Screens: PubChem BioAssay, The Scripps Research Institute Molecular Screening Center
